Reference: ChEMBL document CHEMBL4052671, “Design, synthesis, and evaluation of DNA topoisomerase II-targeted nucleosides” (Bioorg Med Chem, 2017)
Blank lines part the entries; values can stand above or below the compound they belong to. Calls of active or inactive are those of the source. The calls are words filed in the database; no cut-off is given here.

How the values were obtained:
[1] = target: DNA topoisomerase 1 (Homo sapiens) (UniProt P11387); experiment: Inhibition of human placenta DNA topoisomerase-1 assessed as decrease in relaxation of supercoiled pUC19 DNA at 200 uM after 30 mins by ethidium bromide staining based agarose gel electrophoresis
DNA topoisomerase 1 (Homo sapiens), sequence (P11387 whole entry): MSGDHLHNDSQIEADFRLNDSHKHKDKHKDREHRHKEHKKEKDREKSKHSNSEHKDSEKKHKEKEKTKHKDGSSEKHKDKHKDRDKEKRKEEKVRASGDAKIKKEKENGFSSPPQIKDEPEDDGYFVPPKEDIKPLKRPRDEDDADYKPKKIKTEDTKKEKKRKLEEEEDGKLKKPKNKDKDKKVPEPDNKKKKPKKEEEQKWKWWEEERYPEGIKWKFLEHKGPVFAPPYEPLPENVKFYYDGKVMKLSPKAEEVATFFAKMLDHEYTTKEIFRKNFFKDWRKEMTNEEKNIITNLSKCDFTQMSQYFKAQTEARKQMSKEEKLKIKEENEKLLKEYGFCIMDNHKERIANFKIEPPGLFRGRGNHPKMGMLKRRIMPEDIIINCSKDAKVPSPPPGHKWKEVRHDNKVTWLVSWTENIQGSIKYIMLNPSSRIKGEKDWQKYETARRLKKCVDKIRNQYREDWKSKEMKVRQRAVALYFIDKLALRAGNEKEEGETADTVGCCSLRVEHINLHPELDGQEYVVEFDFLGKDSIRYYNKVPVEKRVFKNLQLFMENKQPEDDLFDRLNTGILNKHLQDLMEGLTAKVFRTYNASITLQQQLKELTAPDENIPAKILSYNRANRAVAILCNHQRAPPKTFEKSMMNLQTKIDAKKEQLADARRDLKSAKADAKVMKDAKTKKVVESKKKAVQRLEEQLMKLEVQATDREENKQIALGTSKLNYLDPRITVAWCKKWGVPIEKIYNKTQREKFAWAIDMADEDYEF

[2] = target: T1, DNA topoisomerase 2-alpha (Homo sapiens, UniProt P11388); experiment: Inhibition of recombinant human DNA topoisomerase-2alpha assessed as decrease in relaxation of supercoiled pBR322 DNA after 30 mins by ethidium bromide staining based agarose gel electrophoresis
T1 sequence (P11388 whole entry): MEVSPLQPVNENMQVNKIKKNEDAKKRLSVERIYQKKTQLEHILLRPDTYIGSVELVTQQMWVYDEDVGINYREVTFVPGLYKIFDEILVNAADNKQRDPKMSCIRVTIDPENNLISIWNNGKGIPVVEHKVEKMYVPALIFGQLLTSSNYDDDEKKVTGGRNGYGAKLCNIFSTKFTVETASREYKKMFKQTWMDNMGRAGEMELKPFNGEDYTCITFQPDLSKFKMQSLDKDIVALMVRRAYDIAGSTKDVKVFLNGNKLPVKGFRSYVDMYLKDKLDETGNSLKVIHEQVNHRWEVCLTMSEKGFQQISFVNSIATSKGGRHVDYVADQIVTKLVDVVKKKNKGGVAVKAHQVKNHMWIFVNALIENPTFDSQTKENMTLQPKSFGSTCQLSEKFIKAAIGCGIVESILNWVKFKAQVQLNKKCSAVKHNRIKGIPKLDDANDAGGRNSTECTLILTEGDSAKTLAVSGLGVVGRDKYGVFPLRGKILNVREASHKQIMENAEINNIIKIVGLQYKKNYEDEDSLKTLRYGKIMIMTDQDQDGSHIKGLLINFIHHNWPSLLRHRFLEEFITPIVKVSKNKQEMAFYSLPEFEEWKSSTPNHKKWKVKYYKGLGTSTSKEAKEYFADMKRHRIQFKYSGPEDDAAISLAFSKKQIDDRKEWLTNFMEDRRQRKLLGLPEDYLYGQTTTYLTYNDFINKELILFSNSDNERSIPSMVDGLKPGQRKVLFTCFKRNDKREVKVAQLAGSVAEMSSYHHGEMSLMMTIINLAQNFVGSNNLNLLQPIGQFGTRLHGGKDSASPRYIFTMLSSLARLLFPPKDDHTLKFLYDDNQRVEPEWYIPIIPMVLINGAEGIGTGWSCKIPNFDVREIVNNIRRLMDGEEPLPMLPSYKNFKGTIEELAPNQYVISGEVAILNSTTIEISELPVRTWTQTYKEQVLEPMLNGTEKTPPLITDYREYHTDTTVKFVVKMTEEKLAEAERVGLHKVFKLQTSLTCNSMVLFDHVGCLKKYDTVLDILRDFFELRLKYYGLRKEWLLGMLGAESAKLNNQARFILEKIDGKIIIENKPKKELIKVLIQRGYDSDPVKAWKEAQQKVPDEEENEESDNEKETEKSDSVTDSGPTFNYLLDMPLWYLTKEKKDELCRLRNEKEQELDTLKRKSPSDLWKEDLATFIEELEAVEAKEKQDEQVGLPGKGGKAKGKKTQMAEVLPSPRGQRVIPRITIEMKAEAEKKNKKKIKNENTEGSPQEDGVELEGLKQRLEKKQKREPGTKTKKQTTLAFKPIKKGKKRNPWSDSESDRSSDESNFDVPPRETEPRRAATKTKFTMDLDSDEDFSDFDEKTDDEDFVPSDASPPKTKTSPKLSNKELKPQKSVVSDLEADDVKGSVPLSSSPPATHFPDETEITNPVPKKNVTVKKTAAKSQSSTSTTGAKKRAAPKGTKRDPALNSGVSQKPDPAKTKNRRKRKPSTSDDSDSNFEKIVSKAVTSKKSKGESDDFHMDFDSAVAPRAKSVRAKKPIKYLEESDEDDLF

[3] = target: T1, DNA topoisomerase 2-alpha; experiment: Inhibition of recombinant human DNA topoisomerase-2alpha assessed as decrease in relaxation of supercoiled pBR322 DNA at 100 uM after 30 mins by ethidium bromide staining based agarose gel electrophoresis
Summary of the method: (§1)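 Topo II relaxation of supercoiled pBR322 (198 ng) with 1 U enzyme, 50 mM Tris-HCl pH 8, 120 mM KCl, 10 mM MgCl2, 0.5 mM ATP, 0.5 mM DTT, drug in <10% DMSO; 37 °C for 30 min; products run on 1% agarose in TAE, ethidium-stained, scanned; supercoiled DNA area quantified.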

[4] = target: T1, DNA topoisomerase 2-alpha; experiment: Poison activity at recombinant human DNA topoisomerase-2alpha assessed as linear DNA formation using supercoiled pBR322 DNA as substrate at 200 uM after 30 mins by ethidium bromide staining based agarose gel electrophoresis
Summary of the method: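 Cleavage reactions: 200 ng pBR322, 6 U topo II, 30 mM Tris-HCl pH 7.6, 60 mM NaCl, 8 mM MgCl2, 3 mM ATP, 15 mM mercaptoethanol, drug in 10% DMSO; 37 °C, 30 min; SDS/proteinase K 60 min, 37 °C; 1% agarose in TBE with 0.1% SDS and ethidium bromide; linear DNA scored.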

MKN-1 = experiment: Growth inhibition of human MKN1 cells incubated for 48 hrs by sulforhodamine B assay; format: functional; details: MKN-1, 48 h
NCI-H460 = experiment: Growth inhibition of human NCI-H460 cells incubated for 48 hrs by sulforhodamine B assay; format: functional; details: NCI-H460, 48 h
NCI-H226 = experiment: Growth inhibition of human NCI-H226 cells incubated for 48 hrs by sulforhodamine B assay; format: functional; details: NCI-H226, 48 h
U-251 = experiment: Growth inhibition of human U251 cells incubated for 48 hrs by sulforhodamine B assay; format: functional; details: U-251, 48 h
[5] = Growth inhibition of human BSY1 cells incubated for 48 hrs by sulforhodamine B assay; format: functional; details: BSY-1, 48 h
OVCAR-4 = experiment: Growth inhibition of human OVCAR4 cells incubated for 48 hrs by sulforhodamine B assay; format: functional; details: OVCAR-4, 48 h
MKN-74 = experiment: Growth inhibition of human MKN74 cells incubated for 48 hrs by sulforhodamine B assay; format: functional; details: MKN-74, 48 h
A549 = experiment: Growth inhibition of human A549 cells incubated for 48 hrs by sulforhodamine B assay; format: functional; details: A549, 48 h
DMS-273 = experiment: Growth inhibition of human DMS273 cells incubated for 48 hrs by sulforhodamine B assay; format: functional; details: DMS-273, 48 h
SF-295 = experiment: Growth inhibition of human SF295 cells incubated for 48 hrs by sulforhodamine B assay; format: functional; details: SF-295, 48 h
SF-539 = experiment: Growth inhibition of human SF539 cells incubated for 48 hrs by sulforhodamine B assay; format: functional; details: SF-539, 48 h
St-4 = experiment: Growth inhibition of human St-4 cells incubated for 48 hrs by sulforhodamine B assay; format: functional; details: St-4, 48 h
SNB-78 = experiment: Growth inhibition of human SNB78 cells incubated for 48 hrs by sulforhodamine B assay; format: functional; details: SNB-78, 48 h
MKN-45 = experiment: Growth inhibition of human MKN45 cells incubated for 48 hrs by sulforhodamine B assay; format: functional; details: MKN-45, 48 h
DMS-114 = experiment: Growth inhibition of human DMS114 cells incubated for 48 hrs by sulforhodamine B assay; format: functional; details: DMS-114, 48 h
HCT-15 = experiment: Growth inhibition of human HCT15 cells incubated for 48 hrs by sulforhodamine B assay; format: functional; details: HCT-15, 48 h
ACHN = experiment: Growth inhibition of human ACHN cells incubated for 48 hrs by sulforhodamine B assay; format: functional
HCC 2998 = experiment: Growth inhibition of human HCC2998 cells incubated for 48 hrs by sulforhodamine B assay; format: functional; details: HCC 2998, 48 h
SF-268 = experiment: Growth inhibition of human SF268 cells incubated for 48 hrs by sulforhodamine B assay; format: functional; details: SF-268, 48 h
MCF7 = experiment: Growth inhibition of human MCF7 cells incubated for 48 hrs by sulforhodamine B assay; format: functional; details: MCF7, 48 h
HT-29 = experiment: Growth inhibition of human HT-29 cells incubated for 48 hrs by sulforhodamine B assay; format: functional; details: HT-29, 48 h
[6] = Growth inhibition of human […] incubated for 48 hrs by sulforhodamine B assay; format: functional
OVCAR-8 = experiment: Growth inhibition of human OVCAR8 cells incubated for 48 hrs by sulforhodamine B assay; format: functional; details: OVCAR-8, 48 h
LOX IMVI = experiment: Growth inhibition of human LOXIMVI cells incubated for 48 hrs by sulforhodamine B assay; format: functional
NCI-H522 = experiment: Growth inhibition of human NCI-H522 cells incubated for 48 hrs by sulforhodamine B assay; format: functional; details: NCI-H522, 48 h
MKN-28 = experiment: Growth inhibition of human MKN28 cells incubated for 48 hrs by sulforhodamine B assay; format: functional; details: MKN-28, 48 h
OVCAR-3 = experiment: Growth inhibition of human OVCAR3 cells incubated for 48 hrs by sulforhodamine B assay; format: functional; details: OVCAR-3, 48 h
OVCAR-5 = experiment: Growth inhibition of human OVCAR5 cells incubated for 48 hrs by sulforhodamine B assay; format: functional; details: OVCAR-5, 48 h
[7] = Growth inhibition of human HBC5 cells incubated for 48 hrs by sulforhodamine B assay; format: functional; details: HBC5, 48 h
[8] = Growth inhibition of human HBC4 cells incubated for 48 hrs by sulforhodamine B assay; format: functional; details: HBC4, 48 h
RXF 631 = experiment: Growth inhibition of human RXF631L cells incubated for 48 hrs by sulforhodamine B assay; format: functional; details: RXF 631, 48 h
SNB-75 = experiment: Growth inhibition of human SNB75 cells incubated for 48 hrs by sulforhodamine B assay; format: functional; details: SNB-75, 48 h
SK-OV-3 = experiment: Growth inhibition of human SKOV3 cells incubated for 48 hrs by sulforhodamine B assay; format: functional; details: SK-OV-3, 48 h
HCT-116 = experiment: Growth inhibition of human HCT116 cells incubated for 48 hrs by sulforhodamine B assay; format: functional; details: HCT-116, 48 h
DU-145 = experiment: Growth inhibition of human DU145 cells incubated for 48 hrs by sulforhodamine B assay; format: functional; details: DU-145, 48 h
MKN-7 = experiment: Growth inhibition of human MKN7 cells incubated for 48 hrs by sulforhodamine B assay; format: functional; details: MKN-7, 48 h
KM12 = experiment: Growth inhibition of human KM12 cells incubated for 48 hrs by sulforhodamine B assay; format: functional; details: KM12, 48 h
PC-3 = experiment: Growth inhibition of human PC3 cells incubated for 48 hrs by sulforhodamine B assay; format: functional; details: PC-3, 48 h
NCI-H23 = experiment: Growth inhibition of human NCI-H23 cells incubated for 48 hrs by sulforhodamine B assay; format: functional; details: NCI-H23, 48 h
[9] = target: T1, DNA topoisomerase 2-alpha; experiment: Inhibition of recombinant human DNA topoisomerase-2alpha assessed as decrease in relaxation of supercoiled pBR322 DNA at […] after 30 mins by ethidium bromide staining based agarose gel electrophoresis relative to control; summary of the method: as §1

GI50 (MKN-1): 5.01 µM
GI50 (NCI-H460): 5.62 µM
GI50 (NCI-H226): 3390 nM
GI50 (U-251): 7.41 µM
GI50 (OVCAR-4): 4.9 µM
GI50 (MKN-74): 4.27 µM
GI50 (A549): 5.37 µM
IC50 [2]: 18.5 µM
GI50 (MKN-45): 8.32 µM
GI50 (HCT-15): 9.12 µM
GI50 (ACHN): 6.76 µM
GI50 (HCC 2998): 12.9 µM
GI50 (MCF7): 4.37 µM
GI50 (HT-29): 6.17 µM
GI50 (OVCAR-8): 8.32 µM
GI50 (NCI-H522): 5.62 µM
GI50 (MKN-28): 4.9 µM
GI50 (OVCAR-3): 11 µM
GI50 (OVCAR-5): 12.9 µM
GI50 (SK-OV-3): 17 µM
GI50 (HCT-116): 5.75 µM
GI50 (DU-145): 12 µM
GI50 (MKN-7): 3020 nM
GI50 (PC-3): 3630 nM
GI50 (NCI-H23): 11 µM
Compound: COc1ccc(C2([C@H]3C[C@@H](n4cc(C)c(=O)[nH]c4=O)O[C@@H]3CO[Si](C)(C)C(C)(C)C)SCCCS2)cc1OC
GI50 [5]: 3310 nM
GI50 (DMS-273): 4.57 µM
GI50 (SF-295): 8.32 µM
GI50 (SF-539): 14.1 µM
GI50 (St-4): 12 µM
GI50 (SNB-78): 12.9 µM
GI50 (DMS-114): 5.62 µM
GI50 (SF-268): 12.9 µM
GI50 [6]: 11 µM
GI50 (LOX IMVI): 8.13 µM
GI50 [7]: 5.75 µM
GI50 [8]: 5.01 µM
GI50 (RXF 631): 17 µM
GI50 (SNB-75): 17 µM
GI50 (KM12): 11 µM

inhibition [9]: inactive
Compound: COc1ccc(C[C@H]2C[C@@H](n3cc(C)c(=O)[nH]c3=O)O[C@@H]2CO)cc1OC

IC50 [2]: 99.1 µM
Compound: COc1ccc(C[C@H]2C[C@H](n3cc(C)c(=O)[nH]c3=O)O[C@@H]2CO[Si](C)(C)C(C)(C)C)cc1OC

More lines, now with the values behind:

Compound: Cc1cn([C@H]2C[C@H](Cc3ccc(O)c(O)c3)[C@@H](CO)O2)c(=O)[nH]c1=O
inhibition [1]: inactive
IC50 [2]: 176 µM
inhibition [2]: Dose-dependent effect
inhibition [3]: inactive
Activity [4]: inactive

Compound: COc1cc([C@@H]2c3cc4c(cc3[C@@H](O[C@@H]3O[C@@H]5CO[C@@H](C)O[C@H]5[C@H](O)[C@H]3O)[C@H]3COC(=O)[C@H]23)OCO4)cc(OC)c1O
Activity [4]: Active

Compound: COc1ccc(C[C@H]2C[C@@H](n3cc(C)c(=O)[nH]c3=O)O[C@@H]2CO[Si](C)(C)C(C)(C)C)cc1OC
IC50 [2]: 89.2 µM

Compound: COc1ccc(C[C@H]2CC(=O)O[C@@H]2CO)cc1OC
inhibition [9]: inactive

Compound: COc1ccc(C2([C@H]3C[C@H](n4cc(C)c(=O)[nH]c4=O)O[C@@H]3CO[Si](C)(C)C(C)(C)C)SCCCS2)cc1OC
GI50 (MKN-1): 2.29 µM
GI50 (NCI-H460): 3.63 µM
GI50 (NCI-H226): 2000 nM
inhibition [1]: inactive
GI50 (U-251): 3.8 µM
GI50 [5]: 1820 nM
GI50 (OVCAR-4): 2.88 µM
GI50 (MKN-74): 3.24 µM
GI50 (A549): 4.68 µM
GI50 (DMS-273): 3.8 µM
IC50 [2]: 8.1 µM
GI50 (SF-295): 3.72 µM
GI50 (SF-539): 2.19 µM
GI50 (St-4): 4.47 µM
GI50 (SNB-78): 5.5 µM
GI50 (MKN-45): 3.31 µM
GI50 (DMS-114): 3.31 µM
GI50 (HCT-15): 4.07 µM
GI50 (ACHN): 2.51 µM
GI50 (HCC 2998): 3.31 µM
GI50 (SF-268): 6.46 µM
GI50 (MCF7): 3.31 µM
GI50 (HT-29): 3.89 µM
GI50 [6]: 3.47 µM
GI50 (OVCAR-8): 3.89 µM
GI50 (LOX IMVI): 3.24 µM
GI50 (NCI-H522): 2.69 µM
GI50 (MKN-28): 3.31 µM
GI50 (OVCAR-3): 3.72 µM
GI50 (OVCAR-5): 2.88 µM
GI50 [7]: 2.51 µM
GI50 [8]: 3.8 µM
GI50 (RXF 631): 4.57 µM
GI50 (SNB-75): 10 µM
GI50 (SK-OV-3): 5.25 µM
GI50 (HCT-116): 3.63 µM
GI50 (DU-145): 3.72 µM
GI50 (MKN-7): 2290 nM
GI50 (KM12): 4.07 µM
GI50 (PC-3): 2290 nM
GI50 (NCI-H23): 3.72 µM
